Published values gathered from unrelated publications.
Lines come from different studies, so protocols differ.

SMILES	organism	test	system	conditions	endpoint	value
Cc1ccn2c(C(=O)N3CCN(CCn4cc(-c5ccc(C(C)(C)C)cc5)nn4)CC3)c(C)nc2c1	Leishmania major	parasite growth, resazurin	–	72 h, promastigote	IC50	15.1 µM
Cc1ccc2nc(-c3ccccc3O)[nH]c2c1	Enterococcus faecalis	microbial growth, broth dilution	ATCC29212	–	MIC	64 µg/mL
Cc1nc2ccc(Cl)cn2c1C(=O)N1CCN(Cc2cn(-c3ccc([N+](=O)[O-])cc3)nn2)CC1	Leishmania major	parasite growth, resazurin	–	72 h, promastigote	IC50	> 250 µM
C[C@@H](c1ncncc1F)[C@](O)(Cn1cncn1)c1ccc(F)cc1F	Acanthamoeba griffini	parasite growth, resazurin	–	96 h	IC50	0.29 µM
C[C@@H]1[C@H](O)[C@@H](C)/C=C/C=C/C=C/C=C/C=C/C=C/C=C/[C@H](O[C@@H]2O[C@H](C)[C@@H](O)[C@H](N)[C@@H]2O)C[C@@H]2O[C@](O)(C[C@@H](O)C[C@@H](O)[C@H](O)CC[C@@H](O)C[C@@H](O)CC(=O)O[C@H]1C)C[C@H](O)[C@H]2C(=O)O	Aspergillus fumigatus	microbial growth	ATCC204305	–	MIC	1.35 µM
CN(C)N1C(=O)c2ccccc2C1CB1OC(C)(C)C(C)(C)O1 (stereo not drawn)	Leishmania major	parasite growth	–	promastigote	IC50	238 µM
COc1ccc(-c2nc3ccccc3[nH]2)cc1O	Enterococcus faecalis	microbial growth, broth dilution	ATCC29212	–	MIC	64 µg/mL
N=C(NCCCCCCNC(=N)NC(=N)Nc1ccc(Cl)cc1)NC(=N)Nc1ccc(Cl)cc1	Acanthamoeba griffini	parasite growth, resazurin	–	96 h	IC50	7.38 µM
Cc1ccc(C)n1-c1ccc(-c2nnc(S)s2)cc1	Enterococcus faecalis	microbial growth, broth dilution	ATCC14506	18 h	MIC	1 µg/mL
Cc1ccc2nc(-c3ccc(Cl)c(Cl)c3)[nH]c2c1	Enterococcus faecalis	microbial growth, broth dilution	ATCC29212	–	MIC	16 µg/mL
Cc1ccn2c(C(=O)N3CCN(Cc4cn(-c5ccc([N+](=O)[O-])cc5)nn4)CC3)c(C)nc2c1	Leishmania major	parasite growth, resazurin	–	72 h, promastigote	IC50	> 500 µM
C=CCn1c(-c2ccc(Cl)c(Cl)c2)nc2ccccc21	Enterococcus faecalis	microbial growth, broth dilution	ATCC29212	–	MIC	64 µg/mL
CC1=NN(CNc2ccc(C(=O)O)cc2)C(=O)C1=NNn1c(-c2ccccc2)nc2ccccc2c1=O	Aspergillus fumigatus	microbial growth, broth dilution	–	–	MIC	50.5 µM
C#CCCCCCCCCC=CCC(O)CC(O)CO (stereo not drawn)	Aspergillus fumigatus	microbial growth, resazurin	ATCC204305	–	IC50	> 8 µg/mL
CCCc1cn(CCN2CCN(C(=O)c3c(C)nc4cc(C)ccn34)CC2)nn1	Leishmania major	parasite growth, resazurin	–	72 h, promastigote	IC50	176 µM
Fc1ccc(-c2nc3ccccc3[nH]2)cc1	Enterococcus faecalis	microbial growth, broth dilution	ATCC29212	–	MIC	256 µg/mL
O=C1NN=C(N=Cc2ccc(O)cc2O)C1=NNn1c(-c2ccccc2)nc2ccccc2c1=O	Aspergillus fumigatus	microbial growth, broth dilution	–	–	MIC	53.5 µM
CCc1ccc(-n2cc(CN3CCN(C(=O)c4c(C)nc5cc(C)ccn45)CC3)nn2)cc1	Leishmania major	parasite growth, resazurin	–	72 h, promastigote	IC50	74.6 µM
CC1=NN(CNc2ccccc2[N+](=O)[O-])C(=O)C1=NNn1c(-c2ccccc2)nc2ccccc2c1=O	Aspergillus fumigatus	microbial growth, broth dilution	–	–	MIC	50.4 µM
Cc1ccn2c(C(=O)N3CCN(Cc4cn(-c5ccccc5)nn4)CC3)c(C)nc2c1	Leishmania major	parasite growth, resazurin	–	72 h, promastigote	IC50	246 µM
c1ccc2c(-c3nc4ccccc4[nH]3)c3ccccc3cc2c1	Enterococcus faecalis	microbial growth, broth dilution	ATCC29212	–	MIC	64 µg/mL
